Paper PMC4050360 (Results in Pharma Sciences, 2014)
Converted amounts (≈) assume the structure as drawn.

Columns and labels:
[1] = ref 41 (Scifinder); cited from earlier work
[2] = In vivo pharmacokinetic study, intravenous emulsion; design: species or system female Sprague Dawley rats; settings: rat
Outline: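 Female Sprague Dawley rats (248–276 g; n = 6/group) received a tail-vein dose molar equivalent to 5 mg aripiprazole/kg. Vehicle: submicron emulsion (20% w/w MCT oil, 1.2% lecithin, 2% glycerol, water; 1 mg aripiprazole-equivalent/mL). K-EDTA blood was sampled at 5, 15, 30 min and 1–24 h. Acidified-acetonitrile plasma extracts with d8 internal standard were analysed by positive-ESI MRM. Two-compartment fit; trapezoidal AUC extrapolated to infinity; mean ± SEM.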

[3] = cited from earlier work
[4] = female, Sprague Dawley, plasma, iv, 5 mg/kg

Compound | Estimated pKa [1] | clearance ([2]; female, Sprague Dawley, plasma, iv, 5 mg aripiprazole/kg (molar equivalent)) | Vd [2, 4] | half-life [2, 4] | AUC0?8 ([2]; i.v., molar equivalent to 5 mg aripiprazole/kg, n = 6, mean ± SEM) | solubility in water [3]
O=C1CCc2ccccc2N1 [3,4-dihydro-2(1H)-quinolinone] | 14.6 |  |  |  |  | 
O=C1CCc2ccc(OCCCCN3CCN(c4cccc(Cl)c4Cl)CC3)cc2N1 [aripiprazole] |  | 22.8 mL/min/kg | 8.16 ± 0.75 L/kg | ~4.2 h | 8176 ± 2647 nmol?h/L | 9 µM (≈ 4.04 µg/mL)
